Results collected from several papers.
Target: Activin receptor type-1-like (ACVRL1, Homo sapiens, UniProt P37023)

COc1cc(Cl)c(C(=O)N[C@@H](CN[C@H]2CC[C@@H](N)CC2)Cc2ccc(C#N)cc2)cc1-c1ccc(CN[C@H](C)c2ccc(C)cc2)o1
remaining activity (enzyme activity, inhibitor; 1 µM): 123%

N#Cc1ccc(Nc2ccc3[nH]c(=O)[nH]c3c2)c(Cl)c1
remaining binding (binding, competition with immobilised ligand; 1 µM): 100%

O=C1NC(=O)c2cc(Nc3ccc(F)cc3)c(Nc3ccc(F)cc3)cc21
remaining signal (cell-free assay; 0.5 µM): 95.9%

Cc1nccc(COC(=O)N2C[C@@H]3[C@@H](CNC(=O)c4ccc5[nH]nnc5c4)[C@@H]3C2)n1
remaining binding (binding, competition with immobilised ligand; 1 µM): 100%

CCN(CC)CCNC(=O)c1c(C)[nH]c(/C=C2\C(=O)Nc3ccc(F)cc32)c1C
remaining signal (cell-free assay; 0.5 µM): 112%

CC(C)(C)c1nc(-c2cccc(NS(=O)(=O)c3c(F)cccc3F)c2F)c(-c2ccnc(N)n2)s1
remaining activity (enzyme activity, inhibitor, radiometric; 1 µM): 75%

C[C@H](c1cccc(C#N)c1)n1cc(Cl)cc(C(N)=O)c1=N
remaining binding (cell-free assay, competition with immobilised ligand; 1 µM): 93%

Cc1ccc(NC(=O)c2ccc(C)c(C(F)(F)F)c2)cc1C#Cc1nn(C2CCC(O)CC2)c2ncnc(N)c12 (stereo not shown)
remaining signal (cell-free assay; 10 µM): 71%

Cc1ccc(C(=O)Nc2ccc(CN3CCN(C)CC3)c(C(F)(F)F)c2)cc1C#Cc1cnc2cccnn12
remaining signal (cell-free assay; 23.5 nM): 100%

CCC(=O)N[C@@H]1CC[C@H](C(=O)N(C)c2ccc(-c3nc4ccccc4o3)cc2)C1
remaining binding (cell-free assay, competition with immobilised ligand; 1 µM): 100%

CN1CC(Oc2cnc(C#N)cc2-c2ccn3nc(NC(=O)C4CC4)cc3c2)C1
inhibition (enzyme activity, inhibitor; 1 µM): 4%

O=C(Nc1cnn(-c2csc(C(=O)NC3COC3)c2)c1)Nc1ccccc1Cl
remaining activity (enzyme activity, inhibitor; 5 µM): 107%

O=C1Nc2ccc(Cl)cc2C1=Cc1cc(Cl)c(O)c(Cl)c1
remaining signal (cell-free assay; 0.5 µM): 96.4%

Cc1ccc(C(=O)NCc2ccsc2)cc1C#Cc1cn(C(C)C)c2ncnc(N)c12
activity vs control (enzyme activity, inhibitor; 1 µM): 94%

Nc1ncnc2occ(-c3ccc(NC(=O)Nc4cc(C(F)(F)F)ccc4F)cc3)c12
remaining signal (cell-free assay; 20 µM): 100%

N#CCCc1ccc2c(c1)-c1[nH]c3ccc([N+](=O)[O-])cc3c1CC(=O)N2
remaining signal (cell-free assay; 0.5 µM): 53.6%
